Data taken from ChEMBL document CHEMBL1944595, “1,4-diarylpiperazines and analogs as anti-tubercular agents: synthesis and biological evaluation” (Eur J Med Chem, 2012).
≈ marks a conversion by molar mass, not a printed value.

Tests used:
Type in all cases: functional
[1] = test system: Mycobacterium tuberculosis; experiment: Antibacterial activity against Mycobacterium tuberculosis H37Rv harboring pSMT1 encoding Vibrio harveyi luxAB gene at 1 uM after 7 days by luminometric analysis; details: 168 h, read-out: GI
How it was run: (§1)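 Same extracellular assay. Bacteria seeded at 1000 RLU per well in Sauton + 10% FCS. Compounds added from 1 mM DMSO stocks to final 10, 1 or 0.1 per well. Incubated 7 days at 37 °C, 5% CO2. Wells harvested, washed four times with PBS and pooled. 1% n-decanal added and luminescence read over 10 s. Percent growth inhibition calculated against untreated control cultures.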

[2] = test system: Mycobacterium tuberculosis; experiment: Antibacterial activity against Mycobacterium tuberculosis H37Rv harboring pSMT1 encoding Vibrio harveyi luxAB gene at 10 uM after 7 days by luminometric analysis; details: 168 h, read-out: GI; how it was run: as §1
[3] = test system: Mycobacterium tuberculosis; experiment: Antibacterial activity against Mycobacterium tuberculosis H37Rv harboring pSMT1 encoding Vibrio harveyi luxAB gene at 0.1 uM after 7 days by luminometric analysis; details: 168 h, read-out: GI; how it was run: as §1
[4] = test system: Mycobacterium tuberculosis; experiment: Antibacterial activity against Mycobacterium tuberculosis H37Rv harboring pSMT1 encoding Vibrio harveyi luxAB gene after 7 days by luminometric analysis; details: 168 h
[5] = test system: Mycobacterium tuberculosis; experiment: Antibacterial activity against Mycobacterium tuberculosis H37Rv harboring pSMT1 encoding Vibrio harveyi luxAB gene infected in mouse J774.A1 cells at 0.5 uM after 5 days by luminometric analysis; details: J774.A1, 120 h, read-out: GI
How it was run: (§2)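 J774.A1 macrophages seeded at 40 000 per well and rested overnight. Infected with 4000 RLU of luminescent H37Rv (MOI 0.1) in DMEM with penicillin/Fungizone, with compound dilutions added. Treated 5 days, then washed, given 1 h 1% gentamicin, and lysed with 1% Triton X-100. Lysate luminescence read over 10 s with n-decanal. Inhibition relative to untreated infected cells; six replicate cultures.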

[6] = test system: Mycobacterium tuberculosis; experiment: Antibacterial activity against Mycobacterium tuberculosis H37Rv harboring pSMT1 encoding Vibrio harveyi luxAB gene infected in mouse J774.A1 cells at 1 uM after 5 days by luminometric analysis; details: J774.A1, 120 h, read-out: GI; how it was run: as §2
[7] = test system: Mycobacterium tuberculosis; experiment: Antibacterial activity against Mycobacterium tuberculosis H37Rv harboring pSMT1 encoding Vibrio harveyi luxAB gene infected in mouse J774.A1 cells at 2 uM after 5 days by luminometric analysis; details: J774.A1, 120 h, read-out: GI; how it was run: as §2
[8] = test system: Mycobacterium tuberculosis; experiment: Antimicrobial activity against multidrug-resistant Mycobacterium tuberculosis LAM1 by BACTEC 460-TB method
How it was run: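 Clinical MDR LAM-1 isolate, resistant to isoniazid, rifampicin, rifabutin and prothionamide. Pre-cultured in 7H9-based BACTEC vial to growth index 300. 100 µL inoculated into a new vial with compound dilutions prepared in 7H9 + 10% OADC. GI read daily. MIC99 determined by comparison with an untreated culture diluted 100-fold at inoculation.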

SMILES	inhibition of growth at 1 µM [1] [%]	inhibition of growth at 10 µM [2] [%]	inhibition of growth at 0.1 µM [3] [%]	MIC50 [4] [µM]	inhibition in vivo at 0.5 µM [5] [%]	inhibition in vivo at 1 µM [6] [%]	inhibition in vivo at 2 µM [7] [%]	MIC99 [8] [µM]
O=[N+]([O-])c1ccc(N2CCN(c3ccccc3)CC2)cc1	< 10	26	< 10	–	–	–	–	–
O=[N+]([O-])c1ccc(NCCNc2ccc([N+](=O)[O-])cc2)cc1	< 10	16	< 10	–	–	–	–	–
O=[N+]([O-])c1ccc(N2CCN(c3ccc([N+](=O)[O-])cc3)CC2)cc1	10	13	< 10	–	–	–	–	–
Nc1ccc(N2CCN(c3ccccc3)CC2)cc1	< 10	30	< 10	–	–	–	–	–
N#Cc1ccc(N2CCN(c3ccccc3)CC2)cc1	< 10	23	< 10	–	–	–	–	–
Nc1ccc(N2CCN(c3ccc(N)cc3)CC2)cc1	10	27	< 10	–	–	–	–	–
N#Cc1ccc(N2CCN(c3ccc(C#N)cc3)CC2)cc1	< 10	22	< 10	–	–	–	–	–
O=[N+]([O-])c1ccccc1NCCNc1ccccc1[N+](=O)[O-]	< 10	< 10	< 10	–	–	–	–	–
O=[N+]([O-])c1cccc(NCCNc2cccc([N+](=O)[O-])c2)c1	< 10	13	< 10	–	–	–	–	–
N#Cc1ccc(NCCNc2ccc(C#N)cc2)cc1	< 10	10	< 10	–	–	–	–	–
N#Cc1ccccc1NCCNc1ccccc1C#N	< 10	< 10	< 10	–	–	–	–	–
N#Cc1cccc(NCCNc2cccc(C#N)c2)c1	< 10	< 10	< 10	–	–	–	–	–
Cl.N=C(N)c1ccc(N2CCN(c3ccccc3)CC2)cc1	< 10	14	< 10	29.6	-0.47	0.41	1.83	–
CNC(=N)c1ccc(N2CCN(c3ccccc3)CC2)cc1.Cl	< 10	16	< 10	15.9	-0.8	6.43	14.9	–
CCNC(=N)c1ccc(N2CCN(c3ccccc3)CC2)cc1.Cl	< 10	10	< 10	11.9	3.93	13.4	22.5	–
CCCNC(=N)c1ccc(N2CCN(c3ccccc3)CC2)cc1.Cl	< 10	33	< 10	7.01	5.62	12.9	26.1	–
CCCCNC(=N)c1ccc(N2CCN(c3ccccc3)CC2)cc1.Cl	< 10	66	< 10	2.16	25.6	31.6	50.6	–
CCCCCNC(=N)c1ccc(N2CCN(c3ccccc3)CC2)cc1.Cl	39	95	< 10	1.2	44.7	53.6	64.7	3.85
CCCCCCNC(=N)c1ccc(N2CCN(c3ccccc3)CC2)cc1.Cl	91	99	49	0.264	67.1	79.2	88.1	2.11
CCCCCCCNC(=N)c1ccc(N2CCN(c3ccccc3)CC2)cc1.Cl	94	100	47	0.091	61.1	64.2	83.3	1.48
CCCCCCCCNC(=N)c1ccc(N2CCN(c3ccccc3)CC2)cc1.Cl	94	100	61	0.072	15.2	31.1	71.6	1.17
CCCCCCCCCCCCNC(=N)c1ccc(N2CCN(c3ccccc3)CC2)cc1.Cl	97	100	68	0.052	10.7	23.4	44.9	0.95
CCC(CC)NC(=N)c1ccc(N2CCN(c3ccccc3)CC2)cc1	19	67	< 10	–	–	–	–	–
N=C(N)c1ccc(NCCNc2ccccc2)cc1	< 10	< 100	< 10	–	–	–	–	–
CCC(CC)NC(=N)c1ccc(NCCNc2ccccc2)cc1	19	63	10	–	–	–	–	–
CCCCCCNC(=N)c1ccc(NCCNc2ccccc2)cc1	48	93	23	–	–	–	–	–
N=C(NCCc1ccccc1)c1ccc(N2CCN(c3ccccc3)CC2)cc1	56	97	< 10	–	–	–	–	–
NNC(=O)c1ccncc1 [ISONIAZID]	100	100	98	0.465 (≈ 0.0638 µg/mL)	9.77	29.4	51.4	–
